Assay [1] relates to Bacillus cereus. The assay can be described thus: Antibacterial activity against Bacillus cereus after 24 hrs by agar streak dilution method. It counts as functional. The procedure, abridged: (§1)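 MIC by agar streak dilution. Graded amounts of DMSO stock (100 μg/mL) were mixed into molten sterile nutrient agar and poured 4–5 mm deep. Serial concentrations spanned 3.12–100 µg/mL. Plates were inoculated with about 10⁵ CFU/mL of bacterial suspension and incubated at (37 ± 1) °C for 24 h. Each value is the mean of three independent experiments.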

Assay [2] deals with Shigella flexneri. Nature of the assay: Antibacterial activity against Shigella flexneri after 24 hrs by agar streak dilution method. Format: functional. An outline of the steps:
as §1

Assay [3] relates to Aspergillus clavatus. Nature of the assay: Antifungal activity against Aspergillus clavatus after 48 hrs by agar streak dilution method. Format: functional. The procedure, abridged: (§2)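 Fungal MIC by agar streak dilution on Sabouraud dextrose agar, poured 4–5 mm deep. Compound from a DMSO stock (100 μg/mL) was incorporated at serial concentrations of 3.12–100 µg/mL. Plates were inoculated with about 10⁵ CFU/mL of suspension and incubated at (37 ± 1) °C for 48 h. Each value is the mean of three independent experiments.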

In assay [4] the test system is Aspergillus niger. The assay can be described thus: Antifungal activity against Aspergillus niger at 100 ug/disc after 24 hrs by disc diffusion method. Format: functional. The conditions noted are these: read-out: DIZ. An outline of the steps:
(§3)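 Paper disc diffusion on autoclaved Mueller-Hinton agar poured 5 mm deep. Agar was swab-inoculated with 10⁵ CFU/mL suspension (0.5 McFarland). Discs 6.25 mm across were soaked in compound solution in DMSO (3.12–100 µg/mL) and plates incubated 24 h at (37 ± 1) °C. Read-out was inhibition zone (mm). DMSO control disc; ciprofloxacin or ketoconazole reference, 100 µg/disc. Mean of three independent experiments.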

For assay [5], the system named is Pseudomonas aeruginosa. Nature of the assay: Antibacterial activity against Pseudomonas aeruginosa at 100 ug/disc after 24 hrs by disc diffusion method. It counts as functional. The conditions noted are these: read-out: DIZ. An outline of the steps:
as §3

Assay [6] has as its system Bacillus cereus. The assay can be described thus: Antibacterial activity against Bacillus cereus at 100 ug/disc after 24 hrs by disc diffusion method. The conditions noted are these: read-out: DIZ. Format: functional. An outline of the steps: as §3
For orientation: A growth-free zone around the sample is the usual read-out of agar diffusion tests.

Assay [7] relates to Proteus vulgaris. The assay can be described thus: Antibacterial activity against Proteus vulgaris at 100 ug/disc after 24 hrs by disc diffusion method. Format: functional. The conditions noted are these: read-out: DIZ. The procedure, abridged:
as §3

Assay [8] concerns Candida albicans. Nature of the assay: Antifungal activity against Candida albicans at 100 ug/disc after 24 hrs by disc diffusion method. Format: functional. The conditions noted are these: read-out: DIZ. An outline of the steps: as §3
For assay [9], the system named is Pseudomonas aeruginosa. The assay can be described thus: Antibacterial activity against Pseudomonas aeruginosa […] after 24 hrs by agar streak dilution method. Format: functional.
Assay [10] has as its system Aspergillus fumigatus. The assay can be described thus: Antifungal activity against Aspergillus fumigatus after 48 hrs by agar streak dilution method. It counts as functional. The procedure, abridged:
as §2

The subject of assay [11] is Escherichia coli. Nature of the assay: Antibacterial activity against Escherichia coli at 100 ug/disc after 24 hrs by disc diffusion method. It counts as functional. The conditions noted are these: read-out: DIZ. An outline of the steps: as §3
Assay [12] has as its system Staphylococcus aureus. The assay can be described thus: Antibacterial activity against Staphylococcus aureus at 100 ug/disc after 24 hrs by disc diffusion method. Format: functional. The conditions noted are these: read-out: DIZ. The procedure, abridged: as §3
Assay [13] deals with Salmonella typhi. The assay can be described thus: Antibacterial activity against Salmonella Typhi at 100 ug/disc after 24 hrs by disc diffusion method. It counts as functional, Salmonella enterica subsp. enterica serovar Typhi. The conditions noted are these: Salmonella enterica, read-out: DIZ. An outline of the steps:
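Paper disc diffusion on Mueller-Hinton agar poured 5 mm deep; 10⁵ CFU/mL suspension (0.5 McFarland) swabbed over surface. 6.25 mm filter paper discs soaked in compound in DMSO, incubated 24 h at (37 ± 1) °C; inhibition zone diameter in mm. DMSO disc as blank; ciprofloxacin 100 µg/disc as reference. Mean of three independent experiments.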

Assay [14] deals with Salmonella typhi. Nature of the assay: Antibacterial activity against Salmonella Typhi after 24 hrs by agar streak dilution method. The conditions noted are these: Salmonella enterica. It counts as functional, Salmonella enterica subsp. enterica serovar Typhi. An outline of the steps:
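Agar streak dilution: DMSO stock (100 µg/mL) graded into molten sterile nutrient agar, poured 4–5 mm deep and solidified. Plates carry serial dilutions spanning 3.12–100 µg/mL. Applied ~10⁵ CFU/mL suspension, then incubated 24 h at (37 ± 1) °C. MIC read as the lowest inhibitory concentration; each value is the mean of three independent experiments.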

Assay [15] concerns Klebsiella pneumoniae. The assay can be described thus: Antibacterial activity against Klebsiella pneumoniae […] after 24 hrs by agar streak dilution method. Format: functional.
Assay [16] deals with Aspergillus clavatus. The assay can be described thus: Antifungal activity against Aspergillus clavatus at 100 ug/disc after 24 hrs by disc diffusion method. It counts as functional. The conditions noted are these: read-out: DIZ. The procedure, abridged:
as §3

Assay [17] has as its system Shigella flexneri. Nature of the assay: Antibacterial activity against Shigella flexneri at 100 ug/disc after 24 hrs by disc diffusion method. It counts as functional. The conditions noted are these: read-out: DIZ. An outline of the steps:
as §3

For assay [18], the system named is Aspergillus fumigatus. Nature of the assay: Antifungal activity against Aspergillus fumigatus at 100 ug/disc after 24 hrs by disc diffusion method. It counts as functional. The conditions noted are these: read-out: DIZ. The procedure, abridged:
as §3

For assay [19], the system named is Proteus vulgaris. Nature of the assay: Antibacterial activity against Proteus vulgaris after 24 hrs by agar streak dilution method. It counts as functional. The procedure, abridged: as §1
The test system of assay [20] is Escherichia coli. The assay can be described thus: Antibacterial activity against Escherichia coli after 24 hrs by agar streak dilution method. It counts as functional. An outline of the steps:
as §1

Assay [21] deals with Staphylococcus aureus. The assay can be described thus: Antibacterial activity against Staphylococcus aureus after 24 hrs by agar streak dilution method. It counts as functional. The procedure, abridged: as §1
Assay [22] concerns Aspergillus niger. The assay can be described thus: Antifungal activity against Aspergillus niger after 48 hrs by agar streak dilution method. Format: functional. The procedure, abridged:
as §2

Assay [23] has as its system Candida albicans. Nature of the assay: Antifungal activity against Candida albicans after 48 hrs by agar streak dilution method. Format: functional. An outline of the steps: as §2
For assay [24], the system named is Klebsiella pneumoniae. The assay can be described thus: Antibacterial activity against Klebsiella pneumoniae at 100 ug/disc after 24 hrs by disc diffusion method. It counts as functional. The conditions noted are these: read-out: DIZ. The procedure, abridged:
as §3

Values after ≈ are worked out from the molar mass of the structure shown.

The term MIC denotes the least concentration at which growth counts as inhibited. A low value points to greater potency. As to `CCN1CCN(CC2SC(c3cccc(F)c3)N(c3ccc(Nc4nc(Oc5cc(=O)n(C)c6ccccc56)nc(N(C)C)n4)cc3)C2=O)CC1` (configuration not stated), the MIC in assay [1] was found to be 6.25 µg/mL (≈ 8.8 µM); in assay [2], 12.5 µg/mL (≈ 17.6 µM); in assay [3], 50 µg/mL (≈ 70.4 µM); in assay [9] it was 50 µg/mL (≈ 70.4 µM); in assay [10] it was 50 µg/mL (≈ 70.4 µM); in assay [14], 6.25 µg/mL (≈ 8.8 µM). For the same compound, the MIC in assay [15] was found to be 25 µg/mL (≈ 35.2 µM); in [19] it was 50 µg/mL (≈ 70.4 µM); in [20], 6.25 µg/mL (≈ 8.8 µM); in [21], 12.5 µg/mL (≈ 17.6 µM); in assay [22], 12.5 µg/mL (≈ 17.6 µM); in [23], 25 µg/mL (≈ 35.2 µM). In addition, the zone of inhibition at 100 µg/disc came to 25 mm in assay [4]; 20 mm in assay [5]; 23 mm in assay [6]; 19 mm in assay [7]; 25 mm in assay [8]; 23 mm in assay [11]. For the same compound, the zone of inhibition at 100 µg/disc in [12] is 20 mm; in [13], 24 mm; in [16] it was 24 mm; in [17] it was 25 mm; in assay [18], 24 mm; in [24] it was 22 mm.
On to `CCN1CCN(CC2SC(c3ccc(Cl)cc3)N(c3ccc(Nc4nc(Oc5cc(=O)n(C)c6ccccc56)nc(N(C)C)n4)cc3)C2=O)CC1` (configuration not stated), for which the MIC in [1] stood at 6.25 µg/mL (≈ 8.61 µM); in [2] it was 12.5 µg/mL (≈ 17.2 µM); in assay [3], 12.5 µg/mL (≈ 17.2 µM); in assay [9] it was 50 µg/mL (≈ 68.8 µM); in [10], 12.5 µg/mL (≈ 17.2 µM); in [14] it was 50 µg/mL (≈ 68.8 µM). Moreover, the MIC in [15] came out at 6.25 µg/mL (≈ 8.61 µM); in [19] it was 25 µg/mL (≈ 34.4 µM); in assay [20], 12.5 µg/mL (≈ 17.2 µM); in [21] it was 6.25 µg/mL (≈ 8.61 µM); in assay [22], 25 µg/mL (≈ 34.4 µM); in [23], 12.5 µg/mL (≈ 17.2 µM). The zone of inhibition at 100 µg/disc is 26 mm in assay [4]; 23 mm in assay [5]; 28 mm in assay [6]; 25 mm in [7]; 27 mm in assay [8]; 27 mm in assay [11]. Also, the zone of inhibition at 100 µg/disc came to 26 mm in assay [12]; 20 mm in assay [13]; 23 mm in assay [16]; 26 mm in [17]; 26 mm in assay [18]; 26 mm in [24].
`CCN1CCN(CC2SC(c3ccc([N+](=O)[O-])cc3)N(c3ccc(Nc4nc(Oc5cc(=O)n(C)c6ccccc56)nc(N(C)C)n4)cc3)C2=O)CC1` (configuration not stated): the MIC came out at 50 µg/mL (≈ 67.9 µM) in assay [1]; 50 µg/mL (≈ 67.9 µM) in assay [2]; 100 µg/mL (≈ 136 µM) in assay [3]; 100 µg/mL (≈ 136 µM) in assay [9]; 100 µg/mL (≈ 136 µM) in [10]; 100 µg/mL (≈ 136 µM) in [14]. Moreover, the MIC came to 50 µg/mL (≈ 67.9 µM) in assay [15]; 50 µg/mL (≈ 67.9 µM) in assay [19]; 100 µg/mL (≈ 136 µM) in assay [20]; 50 µg/mL (≈ 67.9 µM) in assay [21]; 50 µg/mL (≈ 67.9 µM) in assay [22]; 100 µg/mL (≈ 136 µM) in assay [23]. Besides, the zone of inhibition at 100 µg/disc worked out at 23 mm in assay [4]; 18 mm in assay [5]; 22 mm in assay [6]; 25 mm in [7]; 17 mm in assay [8]; 24 mm in assay [11]. The zone of inhibition at 100 µg/disc in assay [12] worked out at 22 mm; in [13], 22 mm; in assay [16], 21 mm; in [17], 22 mm; in assay [18] it was 20 mm; in assay [24], 23 mm.

These data come from ChEMBL document CHEMBL1933017, “Synthesis and biological evaluation of some thiazolidinones as antimicrobial agents” (2012).
